Columns and labels:
[1] = target: T1, 5-hydroxytryptamine receptor 1A (Rattus norvegicus, UniProt P19327); experiment: Binding affinity towards 5-hydroxytryptamine 1A receptor using [3H]8-OH-DPAT as radioligand in competitive binding assay
T1 sequence (P19327 whole entry): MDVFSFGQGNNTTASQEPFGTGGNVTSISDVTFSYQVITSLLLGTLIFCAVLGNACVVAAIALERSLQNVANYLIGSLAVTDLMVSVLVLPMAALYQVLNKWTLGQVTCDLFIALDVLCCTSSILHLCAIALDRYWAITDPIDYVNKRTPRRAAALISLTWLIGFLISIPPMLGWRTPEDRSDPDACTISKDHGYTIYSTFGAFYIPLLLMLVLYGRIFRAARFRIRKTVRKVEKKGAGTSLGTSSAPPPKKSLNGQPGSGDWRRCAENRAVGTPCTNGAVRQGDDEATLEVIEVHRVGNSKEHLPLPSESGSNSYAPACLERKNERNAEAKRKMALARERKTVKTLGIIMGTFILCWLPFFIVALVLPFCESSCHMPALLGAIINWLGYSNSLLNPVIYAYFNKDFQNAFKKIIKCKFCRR
Summary of the method: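 Rat anterior cortex membranes, pelleted and preincubated 30 min at 37 °C in 50 mM Tris-HCl pH 7.7, 4 mM CaCl2, 10 μM pargyline. Label [3H]8-OH-DPAT, 800 pM final; nonspecific binding with 10 μM spiroxatrine. Ki derived from IC50 by Cheng-Prusoff; mean with SEM range.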

[2] = target: T2, Adrenergic receptor alpha-2 (Rattus norvegicus, UniProt P22086+P19328+P22909); experiment: Binding affinity towards alpha-2 adrenergic receptor using [3H]rauwolscine as radioligand in competitive binding assay; format: protein assay
T2 sequence (P22086 whole entry): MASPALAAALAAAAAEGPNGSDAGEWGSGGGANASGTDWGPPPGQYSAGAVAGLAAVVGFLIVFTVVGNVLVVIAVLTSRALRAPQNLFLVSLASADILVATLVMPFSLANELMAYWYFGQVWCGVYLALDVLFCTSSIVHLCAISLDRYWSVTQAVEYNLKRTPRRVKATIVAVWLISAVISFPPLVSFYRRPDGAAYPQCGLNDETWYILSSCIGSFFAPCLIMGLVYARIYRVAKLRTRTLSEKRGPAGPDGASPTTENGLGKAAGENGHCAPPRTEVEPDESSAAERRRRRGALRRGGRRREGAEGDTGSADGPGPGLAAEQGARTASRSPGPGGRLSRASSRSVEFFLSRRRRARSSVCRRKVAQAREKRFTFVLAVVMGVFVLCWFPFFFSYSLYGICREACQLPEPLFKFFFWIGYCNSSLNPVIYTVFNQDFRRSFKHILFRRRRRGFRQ
T2 sequence (P19328 whole entry): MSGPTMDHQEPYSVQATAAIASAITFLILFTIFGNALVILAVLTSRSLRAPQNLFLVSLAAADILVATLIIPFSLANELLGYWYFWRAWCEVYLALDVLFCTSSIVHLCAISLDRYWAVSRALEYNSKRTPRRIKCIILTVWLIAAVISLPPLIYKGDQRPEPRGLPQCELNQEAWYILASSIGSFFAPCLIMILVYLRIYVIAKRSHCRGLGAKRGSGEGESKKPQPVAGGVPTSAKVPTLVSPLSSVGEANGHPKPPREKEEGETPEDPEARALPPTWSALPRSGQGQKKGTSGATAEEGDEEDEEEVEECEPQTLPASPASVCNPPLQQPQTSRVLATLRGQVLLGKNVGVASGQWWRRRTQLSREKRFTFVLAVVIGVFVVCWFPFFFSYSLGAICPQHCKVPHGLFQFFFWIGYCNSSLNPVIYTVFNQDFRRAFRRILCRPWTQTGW
T2 sequence (P22909 whole entry): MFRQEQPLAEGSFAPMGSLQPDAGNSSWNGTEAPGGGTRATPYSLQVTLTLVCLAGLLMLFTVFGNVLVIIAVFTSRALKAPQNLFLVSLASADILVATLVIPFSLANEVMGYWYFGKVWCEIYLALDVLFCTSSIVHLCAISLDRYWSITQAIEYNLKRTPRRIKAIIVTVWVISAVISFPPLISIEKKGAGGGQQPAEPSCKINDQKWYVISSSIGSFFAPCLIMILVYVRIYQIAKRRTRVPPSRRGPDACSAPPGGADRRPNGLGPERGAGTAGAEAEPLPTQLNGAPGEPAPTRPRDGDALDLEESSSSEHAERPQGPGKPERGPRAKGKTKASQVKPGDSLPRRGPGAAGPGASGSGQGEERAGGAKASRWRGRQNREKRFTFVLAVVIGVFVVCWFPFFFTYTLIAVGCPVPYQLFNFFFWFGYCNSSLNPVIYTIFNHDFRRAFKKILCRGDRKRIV
Summary of the method: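 Frozen rat cortex membranes in Tris pH 7.4 buffer with NaCl, KCl, MgCl2, CaCl2 and ascorbate. [3H]rauwolscine at 325 pM final; nonspecific binding with 10 μM yohimbine. Incubated 45 min at 37 °C, then filtered. Ki derived from IC50 by Cheng-Prusoff.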

D(1A) dopamine receptor [3] = target: T3, D(1A) dopamine receptor (Rattus norvegicus, UniProt P18901); experiment: Binding affinity using [125 I] SCH 23982 radioligand competitive binding assay on dopamine receptor D1
D(1A) dopamine receptor [4] = target: T3, D(1A) dopamine receptor; experiment: Inhibition of Dopamine receptor D1 activity by functional cyclase assay using cell free homogenate of rat striatum; format: tissue-based
Summary of the method: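 Adenylate cyclase stimulation in cell-free homogenate of rat striatum. EC50 is the concentration giving half-maximal stimulation of cAMP production.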

Rattus norvegicus [5] = experiment: Rat rotation experiments were conducted to evaluate rational behavior of the rats by administering at a dose of […] subcutaneously; format: functional
D(2) dopamine receptor [6] = target: T4, D(2) dopamine receptor (Rattus norvegicus, UniProt P61169); experiment: Concentration required to inhibit 50% dopamine receptor D2 in a cell free homogenate of intermediate lobe of pituitary gland; format: functional
D(2) dopamine receptor [7] = target: T4, D(2) dopamine receptor; experiment: Binding affinity using [3H]-spiperone radioligand competitive binding assay against dopamine receptor D2
Summary of the method: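 Rat striatal membranes in Tris pH 7.4 buffer with salts and ascorbate. [3H]spiperone at 300 pM final; nonspecific binding with 10 μM YM-09151-2. Incubated 20 min at 37 °C, then filtered. Ki derived from IC50 by Cheng-Prusoff.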

Rattus norvegicus [8] = experiment: (§1) Rat rotation experiments were conducted to evaluate rational behavior of the rats by administering at a dose of […] oral; format: functional
Rattus norvegicus [9] = experiment: as §1; format: functional; remark: listed apart in the source
Rattus norvegicus [10] = experiment: Rat rotation experiments were conducted to evaluate rational behavior of the rats by administering at a dose of 20.0 umol/Kg subcutaneously; format: functional
Summary of the method: (§2)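 Rats with unilateral 6-hydroxydopamine lesions of the nigrostriatal bundle. Compound given subcutaneously or orally at the stated dose. Net contralateral rotations counted over 2 h after dosing and reported as mean ± SEM; negative values indicate ipsilateral turning.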

Rattus norvegicus [11] = experiment: Rat rotation experiments were conducted to evaluate rational behavior of the rats by administering at a dose of 2.0 umol/kg subcutaneously; format: functional; summary of the method: as §2
[12] = Intrinsic activity relative to dopamine at D-2 receptor.; format: functional
Rattus norvegicus [13] = experiment: Rat rotation experiments were conducted to evaluate rational behavior of the rats by administering at a dose of 20 umol/kg oral; format: functional; summary of the method: as §2
Rattus norvegicus [14] = experiment: Rat rotation experiments were conducted to evaluate rational behavior of the rats by administering at a dose of 0.41 umol/Kg subcutaneously; format: functional; summary of the method: as §2
Rattus norvegicus [15] = experiment: Rat rotation experiments were conducted to evaluate rational behavior of the rats by administering at a dose of 1.0 umol/kg subcutaneously; format: functional; summary of the method: as §2

T3 sequence (P18901 whole entry): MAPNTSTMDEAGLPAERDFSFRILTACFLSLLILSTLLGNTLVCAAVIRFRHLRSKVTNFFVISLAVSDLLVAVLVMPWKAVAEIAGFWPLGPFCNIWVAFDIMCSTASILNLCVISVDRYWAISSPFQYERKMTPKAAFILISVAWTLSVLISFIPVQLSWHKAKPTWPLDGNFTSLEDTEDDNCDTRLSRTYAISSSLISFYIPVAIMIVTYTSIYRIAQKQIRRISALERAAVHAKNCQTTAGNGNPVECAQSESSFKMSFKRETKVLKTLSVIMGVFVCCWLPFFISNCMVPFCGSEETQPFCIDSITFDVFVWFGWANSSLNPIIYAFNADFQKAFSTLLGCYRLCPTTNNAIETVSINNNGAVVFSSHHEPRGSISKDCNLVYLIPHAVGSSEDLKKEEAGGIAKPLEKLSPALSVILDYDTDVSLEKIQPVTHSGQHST
T4 sequence (P61169 whole entry): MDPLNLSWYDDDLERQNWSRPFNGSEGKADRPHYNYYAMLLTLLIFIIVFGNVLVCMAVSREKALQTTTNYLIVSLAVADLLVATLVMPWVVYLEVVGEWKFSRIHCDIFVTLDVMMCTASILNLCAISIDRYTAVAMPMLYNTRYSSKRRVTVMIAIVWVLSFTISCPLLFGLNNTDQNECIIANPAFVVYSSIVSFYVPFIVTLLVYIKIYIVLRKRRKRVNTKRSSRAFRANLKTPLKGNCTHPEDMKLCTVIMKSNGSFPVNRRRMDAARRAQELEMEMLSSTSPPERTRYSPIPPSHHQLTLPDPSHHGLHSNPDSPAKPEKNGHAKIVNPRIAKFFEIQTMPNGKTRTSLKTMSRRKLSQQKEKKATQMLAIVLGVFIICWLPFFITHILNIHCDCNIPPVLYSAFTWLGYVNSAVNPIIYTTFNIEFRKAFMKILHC

Row | Structure (SMILES) | Ki [1] [nM] | Ki [2] [nM] | Ki (D(1A) dopamine receptor [3]) [nM] | EC50 (D(1A) dopamine receptor [4]) [nM] | EC50 (D(2) dopamine receptor [6]) [nM] | Ki (D(2) dopamine receptor [7]) [nM] | Intrinsic activity [12] [%] | Activity (Rattus norvegicus [5]) | Activity (Rattus norvegicus [8]) | Activity (Rattus norvegicus [9]) | Activity (Rattus norvegicus [10]) | Activity (Rattus norvegicus [11]) | Activity (Rattus norvegicus [13]) | Activity (Rattus norvegicus [14]) | Activity (Rattus norvegicus [15])
1 | C=CCNC[C@@H]1OC(C2CCCCC2)Cc2c1ccc(O)c2O (stereo partly specified) | > 20000 | 2200 | 1540 | 30.3 |  |  |  | 667 |  |  |  |  |  |  | 
2 | CC(C)(C)C1Cc2c(ccc(O)c2O)[C@H](CN)O1 (stereo partly specified) |  | 450 | 31.8 | 52.3 | > 10000 | 8190 |  | 354 | 176 | 689 |  |  |  |  | 
3 | NC[C@H]1O[C@@H](c2ccccc2)Cc2c1ccc(O)c2O | > 20000 | 2500 |  |  | 2850 | 4610 | 96 |  |  |  | -24 | -22 |  |  | 
4 | NC[C@@H]1OC(C2CCCCC2)Cc2c1ccc(O)c2O (stereo partly specified) | > 20000 | 271 | 5.4 | 1.7 | 7030 | 1120 | 85 |  |  |  |  |  |  |  | 

More lines, main results first:

Row | Ki [1] [nM] | Ki [2] [nM] | Ki (D(1A) dopamine receptor [3]) [nM] | EC50 (D(1A) dopamine receptor [4]) [nM] | EC50 (D(2) dopamine receptor [6]) [nM] | Ki (D(2) dopamine receptor [7]) [nM] | Intrinsic activity [12] [%] | Structure (SMILES) | Activity (Rattus norvegicus [5]) | Activity (Rattus norvegicus [8]) | Activity (Rattus norvegicus [9]) | Activity (Rattus norvegicus [10]) | Activity (Rattus norvegicus [11]) | Activity (Rattus norvegicus [13]) | Activity (Rattus norvegicus [14]) | Activity (Rattus norvegicus [15])
5 | 18100 | 122 |  |  | 3910 | 776 | 101 | NC[C@@H]1OC(c2ccccc2)Cc2c1ccc(O)c2O (stereo partly specified) | 895 |  |  |  |  | 326 | 192 | 53
6 | 2550 | 40 |  |  |  |  | 98 | NC[C@@H]1O[C@H](c2ccccc2)Cc2c1ccc(O)c2O |  |  |  |  | 1525 |  |  | 1113

Source: ChEMBL document CHEMBL1125832, “Synthesis and dopaminergic activity of 3-substituted 1-(aminomethyl)-3,4-dihydro-5,6-dihydroxy-1H-2-benzopyrans: characterization of an auxiliary binding region in the D1 receptor” (J Med Chem, 1991)
